# Arr AP2 block – inhibitors of human beta-arrestin and AP2 interaction | FITC-arrestin peptide / GST-AP2 beads, flow cytometry; AP2 beta2 appendage carries R879A mutation | inhibition, % at 10 µM | hit rate 0.31% among 340,000 | AID 504490;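 active = inhibition above a set limit, near 3 SD of compounds lacking own fluorescence, cut at about 54% in these data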;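 also: plate controls were DMSO wells for no effect and 5 µM unlabelled arrestin peptide for full effect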
#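 Measured by: flow cytometry, FL1 (488/535 nm); Material: AP2 appendage R879A on GSH beads; Evaluation: percent response; Timing: pre-incubation 12 min, peptide binding 1 h, room temperature; Also added: 50 nM FITC-arrestin peptide; Medium: PBS with 0.05% Tween 20 and 0.1% BSA.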
# Rin1-Abl PPI inh – blocks binding of human Rin1 to Abl | AID 588664 | inhibition, % at 7.35 µM | P00519+Q13671 | hit rate 0.4% among 360,000 | TR-FRET Rin1/Abl binding, biochemical; in the data active = inhibition above about 5%, passing the limit was not always enough
# B2AR ag – agonists of human beta-2 adrenergic receptor inducing internalization; P07550; Am2.2-beta2AR cells, FAP receptor internalization, flow cytometry; response, % (no concentration beside the values); hit rate 0.43% among 340,000; AID 504454;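 active = response above a set limit, near 3 SD of response in nonfluorescent compounds, cut at about 42% in these data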
# UHRF1 binding – UHRF1 methyl-DNA binding inhibition | hit rate 0.75% among 370,000 | inhibition, % at 4.4 µM | Q96T88 | UHRF1 binding to methylated oligo, TR-FRET | AID 687016;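 also: UHRF1 SRA domain binding a hemimethylated CpG hairpin DNA probe; 0% = median of test compound wells and 100% = reference inhibitor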
# ABHD5 PLIN5 PPI – ABHD5-PLIN5 protein interaction inhibition; Split G. princeps luciferase complementation, luminescence, 4 h; hit rate 0.78% among 360,000; inhibition, % at 4 µM; AID 602281;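 active = inhibition above the mean inhibition across every tested compound plus 3 SD, cut at about 22% in these data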;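 also: 0% = DMSO only wells and the 100% control is not disclosed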
# MBD2 DNA inh – MBD2-methylated oligo binding inhibition; AID 686964; inhibition, % at 4.4 µM; hit rate 0.31% among 370,000; Q9UBB5; TR-FRET, MBD2 binding to methylated oligonucleotide; in the data active = inhibition above about 13%
# Target sequence (Q9UBB5 whole entry, looked up): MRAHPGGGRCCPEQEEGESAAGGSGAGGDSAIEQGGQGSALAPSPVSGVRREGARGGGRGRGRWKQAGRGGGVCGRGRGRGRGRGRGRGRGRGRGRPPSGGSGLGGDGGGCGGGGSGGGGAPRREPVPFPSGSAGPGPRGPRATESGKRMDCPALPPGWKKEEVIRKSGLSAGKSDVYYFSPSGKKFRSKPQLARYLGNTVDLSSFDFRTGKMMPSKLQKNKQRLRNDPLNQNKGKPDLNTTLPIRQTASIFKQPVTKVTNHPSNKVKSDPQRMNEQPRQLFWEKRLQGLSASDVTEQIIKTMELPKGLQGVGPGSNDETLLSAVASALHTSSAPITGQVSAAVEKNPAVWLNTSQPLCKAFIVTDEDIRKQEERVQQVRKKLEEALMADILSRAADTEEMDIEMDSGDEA
# UHRF1 ctr MBD2 – counter-screen for MBD2 inhibitors: human UHRF1 methylated DNA binding inhibitors. hit rate 25% among 1,000. shares compounds with MBD2 DNA inh. UHRF1 binding to methylated oligonucleotide, TR-FRET. inhibition, % at 4.4 µM. AID 720530;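 also: UHRF1 SRA domain binding a labeled hemimethylated CpG hairpin DNA; 0% = vehicle only and 100% = reference inhibitor with vehicle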
# MBD2 confirm – confirmation of human MBD2-DBD methylated oligonucleotide binding inhibitors; shares compounds with MBD2 DNA inh; inhibition, % at 4.4 µM; AID 720531; hit rate 26% among 1,000; TR-FRET MBD2-DBD binding to methylated oligonucleotide; in the data active = inhibition above about 14%
# * = called active by the depositor; . = not tested or not shown. Most compounds without a hit are left out; they make up all but 2.5% or so of the library. Rule as the data show it, unless noted: active = inhibition above about 21%; inactive = the rest.
SMILES,Arr AP2 block,Rin1-Abl PPI inh,B2AR ag,UHRF1 binding,ABHD5 PLIN5 PPI,MBD2 DNA inh,UHRF1 ctr MBD2,MBD2 confirm
O=Cc1ccc(N2CCN(S(=O)(=O)c3ccc4c(c3)CC(=O)N4)CC2)cc1,.,-2,.,8,20,15*,9,2
CN(C)CCCN(C(=O)COc1ccccc1)c1nc2ccc(F)cc2s1,-7,-1,-3,1,6,1,.,.
CCOC(=O)N1CCN(C(=O)C[C@@H]2C[C@@]3(C(=O)OCC)CCCC=C3N(CCC3=CCCCC3)C2=O)CC1,.,.,.,1,-1,20*,7,5
COc1ccc(S(=O)(=O)NCC(=O)N(CC(=O)NCC2CCCO2)Cc2ccc(F)cc2)cc1 (stereo not drawn),4,1,11,-5,6,14*,1,3
Cc1cccc(NC(=O)CNC(=O)c2cccc(-n3cccc3)c2)c1C,0,1,-4,69*,-4,31*,62*,44*
Cc1cc([N+](=O)[O-])nn1CC(=O)NCCCN1CCOCC1,2,3,4,4,-4,-6,.,.
O=C(c1ccc(Cl)c(Cl)c1)N1CCN(c2ccnc3cc(Cl)ccc23)CC1,.,.,.,1,.,-3,.,.
COC(=O)C1CN(Cc2cn(CCOC(C)=O)nn2)CCS(=O)(=O)N1Cc1ccc(C)cc1 (stereo not drawn),.,.,.,1,.,-3,.,.
COC(=O)[C@H]1C[C@@]2(n3ccc4ccccc43)c3ccccc3N(S(=O)(=O)c3ccccc3)[C@H]2N1C(=O)CNC1CCCCC1,.,.,.,2,.,8,.,.
Cn1cc(C[C@H](NC(=O)OC(C)(C)C)C(=O)N[C@@H](CO)Cc2ccccc2)c2ccccc21,1,5,0,2,-2,26*,7,2
COc1ccc(Cn2cc(CN3[C@H](CC(C)C)COc4cc(Br)ccc4S3(=O)=O)nn2)cc1,.,.,.,2,.,-5,.,.
COc1ccccc1C(=O)NCCC(=O)N1CCN(C(=O)c2ccco2)CC1,-7,-1,-10,4,2,-2,.,.
O=C(Nc1ccc2oc(-c3cccnc3)nc2c1)c1cccnc1,-6,1,-3,-4,-2,-1,.,.
Cc1ccc(NC(=O)CN(C)C(=O)c2cccc(-n3cccc3)c2)cc1,-16,6,-4,77*,5,36*,66*,47*
N=c1oc2cc(O)ccc2cc1C(=O)Nc1ccc(Cl)cc1,3,-3,3,3,-4,14*,7,4
CC(=O)Nc1ccc(S(=O)(=O)NC(CC(=O)O)c2ccc(OC(C)C)cc2)cc1 (stereo not drawn),-4,2,-1,23*,-2,17*,11,5
c1ccc2c(c1)c1c(c3ccccc32)CN2CCCC2C1 (stereo not drawn),-3,-4,-9,26*,4,36*,34*,49*
CCOc1ccc(NC(=O)CSC2=NN3CCCC(=O)N=C3S2)cc1,4,-3,-9,-2,2,-4,.,.
Cc1ccc(NC(=O)CN2CCN(C(=O)c3ccco3)CC2)cc1,-2,2,1,-2,-4,0,.,.
CCc1ccc(NC(=O)COc2coc(CN3CCN(c4ccccc4)CC3)cc2=O)cc1,33,5,-2,2,-2,-2,.,.
Cc1cc(S(=O)(=O)NCC(c2ccccc2)c2ccccc2)ccc1-n1cnnn1,-1,7,1,18,16,14*,3,4
COc1ccc(C#Cc2cnc3c(c2)C(=O)N([C@H](C)CO)C[C@H](C)[C@@H](CN(C)C(=O)Nc2cccc(OC)c2)O3)cc1,.,-2,.,19,1,5,.,.
COC(=O)CNC(c1ccccc1)c1cc(Br)ccc1NC(=O)CCN1CCOCC1 (stereo not drawn),2,1,4,0,18,2,.,.
O=C(N[C@H]1CC[C@@H]2SC[C@@H](C(=O)O)N2C1=O)OCC1c2ccccc2-c2ccccc21,.,.,.,-2,.,-5,.,.
CCOC(=O)C(Cc1ccc(NC(C)=O)cc1)N1C(=O)c2ccccc2C1=O (stereo not drawn),3,1,-17,20,4,17*,2,-1
SMILES,Arr AP2 block,Rin1-Abl PPI inh,B2AR ag,UHRF1 binding,ABHD5 PLIN5 PPI,MBD2 DNA inh,UHRF1 ctr MBD2,MBD2 confirm
Nn1c(SCc2ccc([N+](=O)[O-])cc2)nnc1-c1n[nH]c2c1CCC2,.,.,.,0,.,-2,.,.
COc1ccc(CC(=O)N2CCN(c3cccc(C)c3C)CC2)cc1,7,0,-4,1,-2,16*,5,4
COc1cccc(C(=O)NC2CC3CCCC(C2)N3CC(=O)Nc2ccccc2)c1 (stereo not drawn),11,1,-1,21,0,13*,12,5
O=C(O)c1ccc(-c2nc3ccccc3[nH]2)cc1,17,0,2,4,-1,-2,.,.
O=C(NC1CCCCC1)C(c1ccccc1)n1c(=O)c(-c2cc3ccccc3[nH]2)nc2ccccc21 (stereo not drawn),.,.,.,2,-1,-1,.,.
COc1ccc(Cl)cc1Nc1nc(NCCO)nc(N2CCCC2)n1,49,-2,31,72*,2,17*,1,10
COC(=O)C1CN(Cc2cn(Cc3ccc(OC)cc3)nn2)CCS(=O)(=O)N1Cc1ccc(C)cc1 (stereo not drawn),.,.,.,-2,.,3,.,.
CCOC(=O)Cc1nc(N2CCN(CCN)CC2)c2c(C)c(C(=O)OCC)sc2n1,.,.,.,0,.,-3,.,.
c1coc(-c2ccc3nncn3c2)c1,.,3,.,76*,20,39*,62*,34*
COc1ccc(C)cc1NC(=O)C1CCN(C(=O)c2ccco2)CC1,6,4,2,-2,0,14*,9,3
CN(Cc1ccc(Cl)cc1)C(=O)c1ccc(S(=O)(=O)NCc2ccco2)cc1,-2,-3,1,5,6,37*,6,1
C[C@H]1[C@@H](OC(=O)NCc2cccnc2)CC[C@@]23CCCN2C(=O)CCC[C@@H]13,.,.,.,-4,.,-5,.,.
CN(C)c1ccc(C=c2c3ccccc3n3c2cc(-c2ccccc2)[n+]3C)cc1,3,-18,-588,41*,18,22*,64*,56*
CC1=NNC(=O)C1CCC(=O)N/N=C/c1ccccc1 (stereo not drawn),-3,-2,-8,-1,-3,27*,7,2
CC(Oc1ccccc1Cl)C(=O)/C=C/N(C)C (stereo not drawn),-11,-3,0,-4,2,17*,7,3
O=c1cc(Br)c(O)c(Br)cc1Br,23,7,-7,39*,15,14*,14,-1
COc1ccc(NC(=O)C(Cl)=C(Cl)Cl)cn1,-7,-1,0,-3,5,2,.,.
CS(=O)(=O)c1ccc(C2=C(c3ccccc3)C(=O)OC2)cc1,-4,-1,-13,34*,-1,33*,46*,45*

# Bioassay records: PubChem BioAssay, several laboratories
